MrgX1 allo act – positive allosteric modulators of MrgX1, primary screen, HEK293 cells, Fluo-4 calcium flux | actives 0.63% (n = 310,000) | B-score at 10 µM | FDSS; active compounds read high;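 active = plate-corrected calcium response at least 3 library SD above typical, normal starting fluorescence, not activating the receptor alone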;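 note: compound read alongside a low EC10 to EC30 dose of BAM8-22 agonist; peak minus trough fluorescence over baseline measured at the second addition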
Target sequence (Q96LB2 whole entry, looked up): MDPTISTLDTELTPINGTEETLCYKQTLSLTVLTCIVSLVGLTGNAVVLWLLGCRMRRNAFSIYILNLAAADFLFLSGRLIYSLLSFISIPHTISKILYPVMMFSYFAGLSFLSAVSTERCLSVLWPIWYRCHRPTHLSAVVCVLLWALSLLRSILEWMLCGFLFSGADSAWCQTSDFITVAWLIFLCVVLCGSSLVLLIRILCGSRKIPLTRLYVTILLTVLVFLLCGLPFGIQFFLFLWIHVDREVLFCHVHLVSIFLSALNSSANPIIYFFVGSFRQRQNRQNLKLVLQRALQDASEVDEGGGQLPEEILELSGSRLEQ
RGS4 block – RGS4 inhibitors, primary screen, cell-based, HEK293 M3R inducible RGS4, calcium flux. Fluo-4 calcium flux; active compounds read high; triggered by carbachol at its EC20. Regulator of G-protein signaling 4 (Homo sapiens), P49798. B-score at 10 µM. AID 463165, 2010. actives 0.45% (n = 310,000);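 active = B-score, a plate-corrected calcium signal, over three deviations above library mean, with baseline fluorescence within five deviations of library mean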;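 note: RGS4 expression induced by doxycycline in cells with stable M3 receptor; B-score is computed from the integrated fluorescence ratio over baseline after carbachol; higher B-score means a larger calcium signal and so more RGS4 inhibition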
MrgX1 ag – agonists of human MrgX1 receptor, primary screen, HEK293 cells, Fluo-4 calcium flux; actives 0.44% (n = 310,000); B-score at 10 µM; Fluo-4 calcium fluorescence, agonist mode; active compounds read high; AID 588627, 2011;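 active = calcium response B-score plate-corrected fluorescence ratio at least 3 library SD, with starting fluorescence B-score inside 5 SD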
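Assay system: MrgX1-expressing HEK293 cells / Amount: fifteen thousand cells per well / Doses: test compound in the initial addition of three / Timing: cells plated overnight, dye loaded 0.5 h 37 °C, 0.5 h room temperature / Technique: kinetic calcium dye fluorescence, Fluo-4 NW / Control set: positive and negative controls per plate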
MrgX1 antag – antagonists of human MrgX1 receptor, primary screen, HEK293 cells, Fluo-4 calcium flux | Mas-related G-protein coupled receptor member X1 (Homo sapiens), Q96LB2 | BAM8-22 antagonism; active compounds read low | B-score at 10 µM | actives 1.3% (n = 310,000);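 active = calcium-response B-score plate-corrected more than 3 library SD below zero, starting fluorescence within 5 deviations, no agonist response on first addition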;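 note: peak minus trough fluorescence over baseline after final BAM8-22 challenge near maximal dose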
RGS4 pot – RGS4 potentiators or activators, primary screen, cell-based, HEK293 M3R inducible RGS4, calcium flux; actives 0.92% (n = 310,000); carbachol calcium flux Fluo4; active compounds read low; B-score at 10 µM;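 active = B-score of the integrated calcium signal more than 4 SD below the library mean, with starting fluorescence not abnormally high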;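 note: negative B-score means reduced calcium response which marks RGS4 activation or potentiation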
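System: HEK293 FlpIn-TREx cells, stable M3R, doxycycline-inducible RGS4. Timing: overnight RGS4 induction, 30 min dye load 37 °C, 20 min compound RT. Also added: carbachol, ECmax concentration. Measured by: Fluo4 fluorescence kinetic imaging of calcium. Evaluation: integrated calcium ratio converted to B score.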
Kir21 block – inhibitors of mouse Kir2.1 inward-rectifier potassium channel. actives 0.85% (n = 310,000). HEK293-Kir2.1, FluxOR thallium flux fluorescence; active compounds read low. Inward rectifier potassium channel 2 (Mus musculus), P35561. B-score at 10 µM;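 active = fluorescence ratio B-score at or below minus 3 SD of library scores, with starting-brightness B-score within 2 SD, cut at about -4.2 in these data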;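 note: channel flux triggered by added potassium and thallium sulfate stimulus; B-score of peak minus minimum fluorescence over baseline after thallium stimulus; more negative B-score means stronger Kir2.1 block with less thallium influx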
Target sequence (P35561 whole entry, looked up): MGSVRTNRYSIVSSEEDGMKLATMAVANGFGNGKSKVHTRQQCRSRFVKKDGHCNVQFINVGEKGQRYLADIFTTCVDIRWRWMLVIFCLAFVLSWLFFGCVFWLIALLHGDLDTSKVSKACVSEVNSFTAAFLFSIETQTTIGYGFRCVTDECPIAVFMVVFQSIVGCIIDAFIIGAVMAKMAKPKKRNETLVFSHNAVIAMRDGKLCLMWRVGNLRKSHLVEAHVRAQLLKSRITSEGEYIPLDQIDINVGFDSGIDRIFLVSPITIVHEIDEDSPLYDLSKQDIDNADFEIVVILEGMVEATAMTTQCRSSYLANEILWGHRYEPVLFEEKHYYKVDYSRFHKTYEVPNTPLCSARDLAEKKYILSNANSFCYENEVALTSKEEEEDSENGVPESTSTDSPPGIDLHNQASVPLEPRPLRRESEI
MrgX1 ag reconf – MrgX1 receptor agonists, duplicate retest, confirmation, HEK293 cells, Fluo-4 calcium flux; shares compounds with MrgX1 ag; Fluo-4 calcium fluorescence, FDSS; activation, % at 10 µM; actives 78% (n = 600); AID 602412, 2012;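 active = calcium signal rise, corrected for plate position, at least 3 library SD high, with starting brightness within 5 such deviations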
HEK293 Ca flux – nonspecific calcium signal in parental HEK293, confirmation, counter-screen for MrgX1 antagonist project, parental HEK293 cells, Fluo-4 calcium flux | shares compounds with MrgX1 antag | fluorescence ratio F(max-min)/F0 at 10 µM | AID 624111, 2012 | Fluo-4 calcium fluorescence, FDSS | actives 2% (n = 4,000);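 active = duplicate-averaged calcium fluorescence ratio at least three times the standard deviation of buffer wells, a nonspecific response in parental cells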
HEK293 Ca counter – calcium response in parental HEK293 cells, primary screen, counter-screen for MrgX1 allosteric activator project, cell-based, Fluo-4 calcium flux, duplicate | shares compounds with MrgX1 antag | Fluo-4 fluorescence ratio; active compounds read high | fluorescence ratio F(max-min)/F0 at 10 µM | actives 0.4% (n = 4,000) | AID 624114, 2012;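 active = calcium fluorescence ratio, averaged over duplicates, at least 3 SD of the buffer-well ratio, meaning a nonspecific response in receptor-free cells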;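 note: untransfected parental HEK293 lacking MrgX1 used as counterscreen for MrgX1 allosteric activators; fluorescence change taken during the second addition on a kinetic imager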
HEK293 Ca cntr2 – calcium response in parental HEK293 cells, primary screen, counter-screen for MrgX1 agonist project, cell-based, Fluo-4 calcium flux, duplicate, agonist mode | shares compounds with MrgX1 antag | Fluo-4 calcium fluorescence (FDSS); active compounds read high | fluorescence ratio F(max-min)/F0 at 10 µM | actives 8.7% (n = 4,000) | AID 624115, 2012;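 active = calcium fluorescence ratio at least three times the spread of buffer wells, meaning a non-specific response in parental cells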
Large screens that a line does not name were inactive (follow-up assays come after a bar, where shown). This is a sample that favours compounds with a hit; in the whole collection about 4.1% have one here.

CC(=O)Nc1ccc(CN2CCCC(C(=O)c3cccc(C(F)(F)F)c3)C2)cc1 (centres undefined)	none
CCCOc1ccc(-c2csc3ncn(Cc4ccc(C(=O)O)cc4)c(=O)c23)cc1	MrgX1 ag 32 | MrgX1 ag reconf 204% | HEK293 Ca flux inactive | HEK293 Ca counter inactive | HEK293 Ca cntr2 inactive
Cc1ccc(-c2n[nH]c(Cc3ccccc3)n2)cc1	MrgX1 ag 28 | MrgX1 ag reconf 97% | HEK293 Ca flux inactive | HEK293 Ca counter inactive | HEK293 Ca cntr2 inactive
Cc1cc(=O)[nH]c(SCC(=O)Nc2ccc(Br)cc2)c1C#N	MrgX1 ag 72 | MrgX1 ag reconf 375% | HEK293 Ca flux inactive | HEK293 Ca counter inactive | HEK293 Ca cntr2 84
Cc1cccc(Nc2nc3ccccc3n3nnnc23)c1	none
COc1ccc(N=Cc2c(O)c3ccccc3n2C(C)=O)cc1	MrgX1 ag 62 | MrgX1 ag reconf 583% | HEK293 Ca flux inactive | HEK293 Ca counter inactive | HEK293 Ca cntr2 110
Cc1c[n+]([O-])n(-c2ccc(C(=O)O)cc2)n1	none
N/C(Cn1cncn1)=N\NC(=O)C(=O)Nc1ccc(Cl)cc1Cl	none
Cc1ccc2cc(CN(Cc3cccs3)C(=O)c3ccco3)c3nnnn3c2c1C	none
COc1ccccc1NS(=O)(=O)c1cc(C(=O)NCCC(C)C)ccc1F	MrgX1 ag 35 | MrgX1 ag reconf 313% | HEK293 Ca flux inactive | HEK293 Ca counter inactive | HEK293 Ca cntr2 101
COc1ccc2[nH]c(=O)c(CN(CCCN(C)C)C(=O)Nc3ccccc3)cc2c1	none
COc1ccc(N=Cc2sc(O)c3ccccc23)cc1	MrgX1 ag 44 | MrgX1 ag reconf inactive | HEK293 Ca flux 0.57 | HEK293 Ca counter inactive | HEK293 Ca cntr2 121
CC(=O)Nc1cccc(OC(=O)c2ccoc2C)c1	MrgX1 ag 33 | MrgX1 ag reconf 128% | HEK293 Ca flux inactive | HEK293 Ca counter inactive | HEK293 Ca cntr2 46
O=C(O)c1cnn(-c2nc(-c3cccc(F)c3)cs2)c1C(F)(F)F	MrgX1 ag 48 | MrgX1 ag reconf 156% | HEK293 Ca flux inactive | HEK293 Ca counter inactive | HEK293 Ca cntr2 inactive
Nc1cc(=O)[nH]c(SCC(=O)Nc2ccc(Br)cc2)n1	none
COCc1ccc(CN2CCC(n3nccc3NC(=O)C(OC)c3ccccc3)CC2)o1 (centres undefined)	none
COc1cccc(-n2c(SCC(=O)NCC3CCCO3)nc3c([nH]c4ccccc43)c2=O)c1 (centres undefined)	MrgX1 ag 30 | MrgX1 ag reconf 99% | HEK293 Ca flux inactive | HEK293 Ca counter inactive | HEK293 Ca cntr2 inactive
CCOc1cc(N2CCOCC2)c(OCC)cc1NC(=O)COC(=O)c1cccc2ccccc12	none
COc1ccccc1N=C1NC(=O)/C(=C/c2ccc(N(C)C)cc2)S1	MrgX1 ag 65 | MrgX1 ag reconf inactive | HEK293 Ca flux 0.22 | HEK293 Ca counter inactive | HEK293 Ca cntr2 128
CC1CC2(CCCCC2)N2C(=O)C(=O)c3cccc1c32 (centres undefined)	MrgX1 ag 46 | MrgX1 ag reconf 196% | HEK293 Ca flux inactive | HEK293 Ca counter inactive | HEK293 Ca cntr2 inactive
CC1CCCCN1S(=O)(=O)c1ccc(C(=O)Nc2nnc(-c3ccccc3Cl)o2)cc1 (centres undefined)	MrgX1 ag 41 | MrgX1 ag reconf 323% | HEK293 Ca flux inactive | HEK293 Ca counter inactive | HEK293 Ca cntr2 63
O=C(O)CCc1ccc(-c2ccc(Cl)cc2)n1Cc1ccco1	MrgX1 ag 38 | MrgX1 ag reconf 159% | HEK293 Ca flux inactive | HEK293 Ca counter inactive | HEK293 Ca cntr2 inactive
Cc1ccc(N/C(N)=N/c2nc(C)cc(N3CCCCC3)n2)c(C)c1	MrgX1 ag 34 | MrgX1 ag reconf 137% | HEK293 Ca flux inactive | HEK293 Ca counter inactive | HEK293 Ca cntr2 inactive
O=C(Nc1nnc(-c2ccc(F)cc2)o1)c1cc(Cl)sc1Cl	MrgX1 ag 114 | MrgX1 ag reconf 527% | HEK293 Ca flux inactive | HEK293 Ca counter inactive | HEK293 Ca cntr2 100
COc1ccccc1-c1ccc2nnc(SC)n2n1	none
CN(C)S(=O)(=O)c1cccc(NC(=O)c2ccc(S(=O)(=O)N3CCCCC3)cc2)c1	none
O=C(NCCNC(=O)c1cc(OCC(F)(F)F)ccc1OCC(F)(F)F)Nc1ccccc1	none
COC(=O)Cn1c(=O)c2c(n(Cc3ccccc3)c1=O)N/C(=C/c1ccc(Br)cc1)C2=O	MrgX1 ag 45 | MrgX1 ag reconf 383% | HEK293 Ca flux inactive | HEK293 Ca counter inactive | HEK293 Ca cntr2 72
COc1ccc2[nH]c(C)c(CCNC(=S)Nc3cc(C)cc(C)c3)c2c1	none
CC1(C)CC(=O)C(C(C2=C(O)CC(C)(C)CC2=O)c2ccc(Cl)c([N+](=O)[O-])c2)C(=O)C1 (centres undefined)	MrgX1 ag 91 | MrgX1 ag reconf inactive | HEK293 Ca flux inactive | HEK293 Ca counter inactive | HEK293 Ca cntr2 inactive
CCN1C(=O)CSC1=NC12CC3CC(CC(C3)C1)C2	none
O=C(O)CCCCn1c(SCc2cc(=O)n3cc(Cl)ccc3n2)nc2ccsc2c1=O	none
Cc1ccc(-n2cc(CNCCc3cscn3)c(-c3ccc(F)cc3)n2)cc1	none
c1nc(N2CCOCC2)c2c3c(sc2n1)CCCC3	none
O=C(Nc1nnc(-c2ccccc2)o1)c1cc(Cl)sc1Cl	MrgX1 ag 43 | MrgX1 ag reconf 442% | HEK293 Ca flux inactive | HEK293 Ca counter inactive | HEK293 Ca cntr2 88
O=C(CCC1CCCC1)c1c(O)c2ccccc2oc1=O	MrgX1 ag 87 | MrgX1 ag reconf 564% | HEK293 Ca flux inactive | HEK293 Ca counter inactive | HEK293 Ca cntr2 111

Screening data (PubChem)
